≈ marks a conversion by molar mass, not a printed value.

The subject of the first assay is Staphylococcus aureus. As to the kind of experiment: In vitro antibacterial activity against Staphylococcus aureus Smith. The format is functional. The essentials:
(§1)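 MIC (μg/mL) determined by agar dilution on Mueller–Hinton agar. Plates were incubated at 35 °C for 18 h. MIC was taken as the lowest agent concentration that prevented visible growth.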
The term MIC denotes the least concentration at which growth counts as inhibited. A low value points to greater potency. The compound `CN1CCN(c2cc3c(cc2F)c(=O)c(C(=O)O)cn3C)CC1` gave an MIC of 0.39 µg/mL (≈ 1.22 µM).

Compound `CCn1cc(C(=O)O)c(=O)c2cc(F)c(N3CCNCC3)cc21` [NORFLOXACIN] had an MIC of 0.39 µg/mL (≈ 1.22 µM).

For `CN1CCN(c2cc3c(cc2F)c(=O)c(C(=O)O)cn3C(F)(F)F)CC1.Cl`, the MIC was found to be 0.78 µg/mL.

`CCn1cc(C(=O)O)c(=O)c2cc(F)c(N3CCN(C)CC3)cc21` [PEFLOXACIN] gave an MIC of 0.2 µg/mL (≈ 0.6 µM).

`CN1CCN(c2cc3c(cc2F)c(=O)c(C(=O)O)cn3C2CC2)CC1` displayed an MIC of 0.1 µg/mL (≈ 0.29 µM).

With `CN1CCN(c2cc3c(cc2F)c(=O)c(C(=O)O)cn3CCF)CC1`, the MIC turned out to be 0.2 µg/mL (≈ 0.569 µM).

`CN1CCN(c2cc3c(cc2F)c(=O)c(C(=O)O)cn3C(C)(C)C)CC1`: it took 0.2 µg/mL (≈ 0.553 µM) to inhibit growth (MIC).

Take `NC1CCN(c2cc3c(cc2F)c(=O)c(C(=O)O)cn3C(F)(F)F)C1` (stereo unspecified): the MIC came out at 1.56 µg/mL (≈ 4.34 µM).

Take `CN1CCN(c2cc3c(cc2F)c(=O)c(C(=O)O)cn3-c2ccc(F)cc2F)CC1`: the MIC was determined as 0.1 µg/mL (≈ 0.24 µM).

The next assay concerns Pseudomonas aeruginosa. The experiment in a line: In vitro antibacterial activity against Pseudomonas aeruginosa IID1210. It is filed as functional. The essentials: as §1
Turning to `CN1CCN(c2cc3c(cc2F)c(=O)c(C(=O)O)cn3C)CC1`, the MIC turned out to be 1.56 µg/mL (≈ 4.89 µM).

`CCn1cc(C(=O)O)c(=O)c2cc(F)c(N3CCNCC3)cc21` [NORFLOXACIN] gave an MIC of 1.56 µg/mL (≈ 4.89 µM).

`CN1CCN(c2cc3c(cc2F)c(=O)c(C(=O)O)cn3C(F)(F)F)CC1.Cl` yielded an MIC of 6.25 µg/mL.

The compound `CCn1cc(C(=O)O)c(=O)c2cc(F)c(N3CCN(C)CC3)cc21` [PEFLOXACIN] had an MIC of 1.56 µg/mL (≈ 4.68 µM).

In turn, `CN1CCN(c2cc3c(cc2F)c(=O)c(C(=O)O)cn3C2CC2)CC1` showed an MIC of 0.78 µg/mL (≈ 2.26 µM). This MIC lies about 2-fold lower than the previous one.

In turn, `CN1CCN(c2cc3c(cc2F)c(=O)c(C(=O)O)cn3CCF)CC1` gave an MIC of 1.56 µg/mL (≈ 4.44 µM).

For `CN1CCN(c2cc3c(cc2F)c(=O)c(C(=O)O)cn3C(C)(C)C)CC1`, the lowest concentration to inhibit growth (MIC) was 1.56 µg/mL (≈ 4.32 µM).

`NC1CCN(c2cc3c(cc2F)c(=O)c(C(=O)O)cn3C(F)(F)F)C1` (stereo unspecified) registered an MIC greater than 12.5 µg/mL.

Consider `CN1CCN(c2cc3c(cc2F)c(=O)c(C(=O)O)cn3-c2ccc(F)cc2F)CC1`, for which the MIC was 3.13 µg/mL (≈ 7.5 µM).

The test system of another assay is Streptococcus pneumoniae. The experiment in a line: In vitro antibacterial activity against Streptococcus pneumoniae type III. It is filed as functional. The essentials: as §1
`CN1CCN(c2cc3c(cc2F)c(=O)c(C(=O)O)cn3C)CC1`: the MIC worked out at 6.25 µg/mL (≈ 19.6 µM).

As to `CCn1cc(C(=O)O)c(=O)c2cc(F)c(N3CCNCC3)cc21` [NORFLOXACIN], the MIC was found to be 3.13 µg/mL (≈ 9.8 µM).

With `CN1CCN(c2cc3c(cc2F)c(=O)c(C(=O)O)cn3C(F)(F)F)CC1.Cl`, the MIC came out at 3.13 µg/mL.

In turn, `CCn1cc(C(=O)O)c(=O)c2cc(F)c(N3CCN(C)CC3)cc21` [PEFLOXACIN] yielded an MIC of 3.13 µg/mL (≈ 9.39 µM).

`CN1CCN(c2cc3c(cc2F)c(=O)c(C(=O)O)cn3C2CC2)CC1` displayed an MIC of 0.39 µg/mL (≈ 1.13 µM).

With `CN1CCN(c2cc3c(cc2F)c(=O)c(C(=O)O)cn3CCF)CC1`, inhibition of growth (MIC) required 1.56 µg/mL (≈ 4.44 µM).

In the case of `CN1CCN(c2cc3c(cc2F)c(=O)c(C(=O)O)cn3C(C)(C)C)CC1`, the lowest concentration to inhibit growth (MIC) was 0.78 µg/mL (≈ 2.16 µM).

For `NC1CCN(c2cc3c(cc2F)c(=O)c(C(=O)O)cn3C(F)(F)F)C1` (stereo unspecified), the minimal inhibitory concentration (MIC) turned out to be 12.5 µg/mL (≈ 34.8 µM).

In turn, `CN1CCN(c2cc3c(cc2F)c(=O)c(C(=O)O)cn3-c2ccc(F)cc2F)CC1` returned an MIC of 0.39 µg/mL (≈ 0.934 µM).

The next assay relates to Escherichia coli. The experiment in a line: In vitro antibacterial activity against Escherichia coli NIHJ JC-2. It is filed as functional. The essentials:
as §1
On to `CN1CCN(c2cc3c(cc2F)c(=O)c(C(=O)O)cn3C)CC1`, for which the MIC worked out at 0.05 µg/mL (≈ 0.157 µM).

`CCn1cc(C(=O)O)c(=O)c2cc(F)c(N3CCNCC3)cc21` [NORFLOXACIN] gave an MIC of 0.05 µg/mL (≈ 0.157 µM).

`CN1CCN(c2cc3c(cc2F)c(=O)c(C(=O)O)cn3C(F)(F)F)CC1.Cl` had an MIC of 0.05 µg/mL.

The compound `CCn1cc(C(=O)O)c(=O)c2cc(F)c(N3CCN(C)CC3)cc21` [PEFLOXACIN] gave an MIC of 0.025 µg/mL (≈ 0.075 µM). This MIC is about 2-fold lower than that of the compound before.

In turn, `CN1CCN(c2cc3c(cc2F)c(=O)c(C(=O)O)cn3C2CC2)CC1` displayed an MIC of no more than 0.0063 µg/mL.

Take `CN1CCN(c2cc3c(cc2F)c(=O)c(C(=O)O)cn3CCF)CC1`: it took 0.0125 µg/mL (≈ 0.0356 µM) to inhibit growth (MIC).

On to `CN1CCN(c2cc3c(cc2F)c(=O)c(C(=O)O)cn3C(C)(C)C)CC1`, for which the lowest concentration to inhibit growth (MIC) was 0.025 µg/mL (≈ 0.0692 µM).

In turn, `NC1CCN(c2cc3c(cc2F)c(=O)c(C(=O)O)cn3C(F)(F)F)C1` (stereo unspecified) had an MIC of 0.39 µg/mL (≈ 1.09 µM).

On to `CN1CCN(c2cc3c(cc2F)c(=O)c(C(=O)O)cn3-c2ccc(F)cc2F)CC1`, for which the lowest concentration to inhibit growth (MIC) was 0.1 µg/mL (≈ 0.24 µM).

For the origin of these results see ChEMBL document CHEMBL1144355, “Synthesis and antibacterial activity of the 4-quinolone-3-carboxylic acid derivatives having a trifluoromethyl group as a novel N-1 substituent” (2005).
